The text below walks through data of publication PMC2077835 (Drug metabolism and disposition: the biological fate of …, 2006).

For data set [1], the system named is M1 formation by human liver microsomes. The data set is described as follows: Chemical inhibition of M1 formation by HLMs. It is filed as biochemical.
The conditions of data set [2]: HLMs, ref Zimmerlin and Patten (2000), cited from earlier work.
For data set [3], the system named is CYP2J2. As to conditions: ref Hashizume et al. (2002); cited from earlier work.
Data set [4] deals with T1, recombinant CYP4F3B (Homo sapiens, UniProt Q08477).
T1 sequence (Q08477 1-520 isoform Q08477-2): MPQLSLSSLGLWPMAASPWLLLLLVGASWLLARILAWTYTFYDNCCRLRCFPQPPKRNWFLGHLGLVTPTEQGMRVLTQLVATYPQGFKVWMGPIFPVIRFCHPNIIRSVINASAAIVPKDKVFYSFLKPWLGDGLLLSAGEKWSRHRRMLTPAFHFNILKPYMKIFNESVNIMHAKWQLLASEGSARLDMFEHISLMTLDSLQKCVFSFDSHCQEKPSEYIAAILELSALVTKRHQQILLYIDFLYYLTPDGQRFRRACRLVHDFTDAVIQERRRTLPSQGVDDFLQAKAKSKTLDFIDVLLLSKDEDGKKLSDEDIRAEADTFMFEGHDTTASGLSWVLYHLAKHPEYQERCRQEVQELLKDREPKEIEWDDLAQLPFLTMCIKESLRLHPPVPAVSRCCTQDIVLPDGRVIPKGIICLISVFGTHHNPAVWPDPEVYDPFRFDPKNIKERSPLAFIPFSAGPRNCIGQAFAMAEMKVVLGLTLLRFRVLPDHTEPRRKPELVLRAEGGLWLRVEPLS
The data set is described as follows: Chemical inhibition of M1 formation by recombinant CYP4F3B. It is filed as biochemical.

The target in data set [5] is T2, recombinant CYP4F2 (Homo sapiens, UniProt P78329).
T2 sequence (P78329 5-520): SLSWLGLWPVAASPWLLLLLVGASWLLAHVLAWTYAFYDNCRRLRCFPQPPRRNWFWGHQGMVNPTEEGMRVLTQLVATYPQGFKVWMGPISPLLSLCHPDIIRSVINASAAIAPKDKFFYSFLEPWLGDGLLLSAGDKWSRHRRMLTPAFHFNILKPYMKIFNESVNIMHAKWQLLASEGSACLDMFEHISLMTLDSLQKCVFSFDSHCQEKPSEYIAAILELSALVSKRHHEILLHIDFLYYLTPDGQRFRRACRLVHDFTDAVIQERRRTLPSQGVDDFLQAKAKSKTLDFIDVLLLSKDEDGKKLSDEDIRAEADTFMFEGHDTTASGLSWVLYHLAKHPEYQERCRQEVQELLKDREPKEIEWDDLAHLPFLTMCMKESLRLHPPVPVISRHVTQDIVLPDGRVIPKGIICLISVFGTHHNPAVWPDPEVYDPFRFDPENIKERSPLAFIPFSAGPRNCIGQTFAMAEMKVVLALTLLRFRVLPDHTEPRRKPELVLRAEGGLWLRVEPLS
The experiment in a line: Chemical inhibition of M1 formation by recombinant CYP4F2. It is filed as biochemical.

For data set [6], the target named is T3, CYP2J2 (Homo sapiens, UniProt P51589).
T3 sequence (P51589 1-502): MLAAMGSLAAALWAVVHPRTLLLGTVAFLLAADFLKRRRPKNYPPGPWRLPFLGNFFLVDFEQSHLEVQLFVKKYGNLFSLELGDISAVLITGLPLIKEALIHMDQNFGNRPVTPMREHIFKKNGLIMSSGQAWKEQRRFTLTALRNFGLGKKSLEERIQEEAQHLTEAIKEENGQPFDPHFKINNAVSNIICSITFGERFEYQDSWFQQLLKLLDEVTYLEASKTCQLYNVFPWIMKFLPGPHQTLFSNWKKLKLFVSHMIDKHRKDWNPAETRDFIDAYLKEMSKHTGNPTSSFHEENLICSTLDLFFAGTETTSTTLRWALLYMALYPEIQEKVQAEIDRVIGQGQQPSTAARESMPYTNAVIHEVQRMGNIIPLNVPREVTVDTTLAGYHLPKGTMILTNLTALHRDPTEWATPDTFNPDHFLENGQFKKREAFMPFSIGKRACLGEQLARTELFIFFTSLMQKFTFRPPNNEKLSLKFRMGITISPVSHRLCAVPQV
The data set is described as follows: Chemical inhibition of M1 formation by recombinant CYP2J2. It is filed as biochemical.

Data set [7] can be described thus: Incubation of DB289 with pooled human liver microsomes. It is filed as in vitro ADME. As to conditions: 15 μM DB289, 0.2 mg/ml HLMs, 0-120 min. Put shortly:
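Pooled liver microsomes (50 donors, mixed gender) at 0.2 mg/ml with 15 μM substrate in a 1 ml mix, equilibrated 5 min at 37°C, then started with NADPH. Aliquots taken at 0, 5, 15, 30 and 120 min into ice-cold acetonitrile. LC/UV at 359 nm against an external 0.1–15 μM calibration; metabolites identified by retention time versus synthetic standards. Single determination; controls lacked NADPH, protein or substrate.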

[8] abbreviates: read-out: inhibition of M1 formation.
The mark [9] stands for this setting: 100 μM inhibitor, 10 pmol/ml P450, 3 μM DB289.
Setting [10] is: 0.2 μM and 1 μM, 10 pmol/ml P450, 3 μM DB289.

As a reminder, the Km is the substrate concentration at which the rate is half of its maximum. A word on the inhibition: it is the percentage by which the read-out fell short of the control.

Each structure is given as a SMILES string.

`CO[C@H]1C[C@H](O[C@H]2[C@H](C)[C@@H](O[C@@H]3O[C@H](C)C[C@H](N(C)C)[C@H]3OC(C)=O)[C@@H](C)C[C@@]3(CO3)C(=O)[C@H](C)[C@@H](OC(C)=O)[C@@H](C)[C@@H](C)OC(=O)[C@@H]2C)O[C@@H](C)[C@@H]1OC(C)=O` [troleandomycin]: in data set [1] (50 or 100 μM inhibitor, 0.2 mg/ml HLM, 3 μM DB289), the “inhibition of M1 formation” value is “did not inhibit”.

Regarding `CCCCCCCCc1ccc(CCC(N)(CO)CO)cc1` [FTY720, 2-amino-2-[2-(4-octylphenyl)ethyl]-1,3-propanediol], the “Vmax of ω-hydroxylation” value in data set [2] was 1850 pmol/min/mg protein. Besides, in data set [2] (read-out: apparent Km of ω-hydroxylation), the Km was 180 µM.

Consider `CC(C)(C)c1ccc(C(=O)CCCN2CCC(OC(c3ccccc3)c3ccccc3)CC2)cc1` [ebastine], for which the Km in data set [3] is 1.3 µM.

Regarding `O=c1cc(-c2ccccc2)oc2c1ccc1ccccc12` [α-naphthoflavone], the “inhibition of M1 formation” value in data set [1] (1 μM inhibitor, 0.2 mg/ml HLM, 3 μM DB289, 5 min) is listed as “negligible inhibition”.

Regarding `CCCCc1ccc(N=CNO)c(C)c1` [HET0016, N-hydroxy-N′-(4-n-butyl-2-methylphenyl)formamidine], the inhibition at 0.02 µM worked out at 79% in data set [4] (setting [8]) and 82% in data set [5] (setting [8]). Further, the “inhibition of M1 formation” value in data set [1] (0.1 μM inhibitor, 0.2 mg/ml HLM, 3 μM DB289) worked out at 78%; in data set [1] (0.5 μM inhibitor, 0.2 mg/ml HLM, 3 μM DB289) it was 95%.

For `CC(=O)N1CCN(c2ccc(OCC3COC(Cn4ccnc4)(c4ccc(Cl)cc4Cl)O3)cc2)CC1` (stereo not shown) [ketoconazole], the “inhibition of M1 formation” value was “no effect” in data set [4] (3 μM inhibitor, 10 pmol/ml P450, 3 μM DB289, 15 min); 61% in data set [1] (3 μM inhibitor, 0.2 mg/ml HLM, 3 μM DB289, 5 min, Fig. 4); about 43% in data set [1] (3 μM inhibitor, 0.2 mg/ml pooled HLMs (different lot), 3 μM DB289, 5 min, Fig. 8). Further, the inhibition at 5 min, 3 μM in data set [6] (human, recombinant CYP2J2, pH 7.4, probe DB289 (3 μM), conversion to M1) was found to be 93%. Also, the inhibition at 3 µM in data set [5] (setting [8]) was 87%.

As for `N=C(N)c1ccc(-c2ccc(-c3ccc(C(=N)N)cc3)o2)cc1` [DB75, 2,5-bis(4-amidinophenyl) furan], the “concentration of metabolite formed from DB289” value in data set [7] is recorded as “below the lower level of quantification”.

Consider `Nn1nnc2ccccc21` [ABT, 1-aminobenzotriazole], for which, in data set [1] (100 μM inhibitor, 15 min preincubation, 0.2 mg/ml HLM, 3 μM DB289, 5 min), the “inhibition of M1 formation relative to control” value was found to be 86%.

In the case of `CCCCC/C=C\C/C=C\C/C=C\C/C=C\CCCC(=O)O` [arachidonic acid], the “inhibition of M1 formation” value was “potently inhibited” in data set [4] (setting [9]); 60% in data set [1] (500 μM inhibitor, 0.2 mg/ml HLM, 3 μM DB289); “no effect” in data set [1] (inhibitor up to 100 μM, 0.2 mg/ml HLM, 3 μM DB289); “potently inhibited” in data set [5] (setting [9]).

Take `C#CCCCCCCCCCCCCCCCC(=O)O` [17-ODYA, 17-Octadecynoic acid]: the “activation of M1 formation at low concentrations” value in data set [4] (setting [10]) was “appeared to activate”; in data set [6] (setting [10]), “activation was not observed”; in data set [5] (setting [10]) it was “activation was not observed”. In addition, the “inhibition of M1 formation” value in data set [1] (1 μM inhibitor, 15 min preincubation, 0.2 mg/ml HLM, 3 μM DB289) is 39%; in data set [1] (10 μM inhibitor, 15 min preincubation, 0.2 mg/ml HLM, 3 μM DB289), 84%.
